We go through ten compounds from ChEMBL document CHEMBL3813625, “Discovery of a Novel, Orally Efficacious Liver X Receptor (LXR) β Agonist” (J Med Chem, 2016).

The nature of data set [1]: Half life in rat liver microsomes. It counts as ADME.
Data set [2] is described as follows: Half life in mouse liver microsomes. It counts as ADME.
The nature of data set [3]: Half life in human liver microsomes. It counts as ADME. For orientation: Microsomes from liver hold many membrane-bound enzymes, among them those of drug oxidation.
The target in data set [4] is T1, Mineralocorticoid receptor (Homo sapiens, UniProt P08235).
T1 sequence (P08235 whole entry): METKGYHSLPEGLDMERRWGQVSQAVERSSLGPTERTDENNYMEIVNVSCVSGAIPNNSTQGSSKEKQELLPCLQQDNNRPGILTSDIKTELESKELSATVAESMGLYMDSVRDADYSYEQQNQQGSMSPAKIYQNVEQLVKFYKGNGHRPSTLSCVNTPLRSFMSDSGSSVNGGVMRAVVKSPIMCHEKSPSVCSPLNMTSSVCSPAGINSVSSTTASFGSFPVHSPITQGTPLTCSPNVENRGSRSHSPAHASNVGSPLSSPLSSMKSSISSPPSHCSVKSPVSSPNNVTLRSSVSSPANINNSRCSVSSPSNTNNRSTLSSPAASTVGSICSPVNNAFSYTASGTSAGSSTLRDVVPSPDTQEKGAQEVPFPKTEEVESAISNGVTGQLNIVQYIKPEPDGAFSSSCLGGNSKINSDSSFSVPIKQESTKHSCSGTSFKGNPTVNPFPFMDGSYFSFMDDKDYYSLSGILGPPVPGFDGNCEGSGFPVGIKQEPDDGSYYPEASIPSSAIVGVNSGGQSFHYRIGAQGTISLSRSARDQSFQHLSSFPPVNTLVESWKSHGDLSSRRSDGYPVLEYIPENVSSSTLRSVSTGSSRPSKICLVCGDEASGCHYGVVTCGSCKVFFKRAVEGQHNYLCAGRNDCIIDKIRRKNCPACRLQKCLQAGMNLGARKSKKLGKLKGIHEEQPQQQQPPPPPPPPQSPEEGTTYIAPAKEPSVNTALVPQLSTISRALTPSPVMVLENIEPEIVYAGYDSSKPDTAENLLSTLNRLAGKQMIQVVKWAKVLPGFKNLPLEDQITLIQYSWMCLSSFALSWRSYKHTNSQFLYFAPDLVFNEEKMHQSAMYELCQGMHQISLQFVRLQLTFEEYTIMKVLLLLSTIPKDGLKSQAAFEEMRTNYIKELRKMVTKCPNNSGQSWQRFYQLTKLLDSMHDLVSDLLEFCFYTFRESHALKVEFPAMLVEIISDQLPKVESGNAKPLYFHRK
The data set can be described thus: Inhibition of Mineralocorticoid receptor (unknown origin).

The target of data set [5] is T2, Retinoid X receptor (Homo sapiens, UniProt P28702+P48443+P19793).
T2 sequence (P28702 whole entry): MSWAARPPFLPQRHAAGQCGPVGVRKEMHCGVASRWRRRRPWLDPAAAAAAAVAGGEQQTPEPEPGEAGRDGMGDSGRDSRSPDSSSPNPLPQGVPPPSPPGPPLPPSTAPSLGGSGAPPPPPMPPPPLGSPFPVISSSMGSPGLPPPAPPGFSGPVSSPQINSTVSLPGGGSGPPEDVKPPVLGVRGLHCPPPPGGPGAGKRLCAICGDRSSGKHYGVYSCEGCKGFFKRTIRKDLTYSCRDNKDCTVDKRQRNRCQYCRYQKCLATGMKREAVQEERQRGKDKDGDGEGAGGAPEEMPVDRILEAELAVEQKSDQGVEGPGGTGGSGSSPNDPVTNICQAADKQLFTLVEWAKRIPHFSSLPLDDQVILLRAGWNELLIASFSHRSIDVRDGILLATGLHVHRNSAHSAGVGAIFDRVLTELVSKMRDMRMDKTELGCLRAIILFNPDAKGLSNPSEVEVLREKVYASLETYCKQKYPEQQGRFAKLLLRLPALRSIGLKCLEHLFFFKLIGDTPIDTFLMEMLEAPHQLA
T2 sequence (P48443 whole entry): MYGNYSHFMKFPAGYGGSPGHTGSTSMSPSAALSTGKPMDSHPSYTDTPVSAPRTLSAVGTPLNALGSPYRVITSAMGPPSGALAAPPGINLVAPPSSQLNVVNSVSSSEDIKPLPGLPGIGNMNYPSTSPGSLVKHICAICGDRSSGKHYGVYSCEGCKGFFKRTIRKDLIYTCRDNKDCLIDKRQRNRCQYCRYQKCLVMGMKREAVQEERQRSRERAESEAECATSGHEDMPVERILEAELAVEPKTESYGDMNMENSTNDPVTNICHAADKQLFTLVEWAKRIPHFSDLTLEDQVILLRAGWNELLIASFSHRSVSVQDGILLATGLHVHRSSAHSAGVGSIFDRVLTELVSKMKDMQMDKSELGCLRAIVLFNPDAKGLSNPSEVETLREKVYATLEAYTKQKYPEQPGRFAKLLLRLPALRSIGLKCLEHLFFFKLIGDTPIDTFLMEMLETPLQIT
T2 sequence (P19793 whole entry): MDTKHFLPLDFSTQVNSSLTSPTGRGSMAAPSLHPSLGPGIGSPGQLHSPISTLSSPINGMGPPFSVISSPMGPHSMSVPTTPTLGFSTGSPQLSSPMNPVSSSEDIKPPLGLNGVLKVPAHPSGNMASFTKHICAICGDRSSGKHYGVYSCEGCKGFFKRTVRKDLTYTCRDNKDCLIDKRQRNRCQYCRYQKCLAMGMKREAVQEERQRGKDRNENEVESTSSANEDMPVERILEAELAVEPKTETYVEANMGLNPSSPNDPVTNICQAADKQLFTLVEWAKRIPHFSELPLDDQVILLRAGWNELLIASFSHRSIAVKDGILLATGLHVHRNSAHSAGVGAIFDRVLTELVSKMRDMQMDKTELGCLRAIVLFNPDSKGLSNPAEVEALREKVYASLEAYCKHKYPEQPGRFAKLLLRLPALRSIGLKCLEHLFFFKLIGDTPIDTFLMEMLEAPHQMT
Nature of the data set: Inhibition of RXR (unknown origin). It counts as protein assay.

Data set [6] has as its target T3, Nuclear receptor ROR-alpha (Homo sapiens, UniProt P35398).
T3 sequence (P35398 whole entry): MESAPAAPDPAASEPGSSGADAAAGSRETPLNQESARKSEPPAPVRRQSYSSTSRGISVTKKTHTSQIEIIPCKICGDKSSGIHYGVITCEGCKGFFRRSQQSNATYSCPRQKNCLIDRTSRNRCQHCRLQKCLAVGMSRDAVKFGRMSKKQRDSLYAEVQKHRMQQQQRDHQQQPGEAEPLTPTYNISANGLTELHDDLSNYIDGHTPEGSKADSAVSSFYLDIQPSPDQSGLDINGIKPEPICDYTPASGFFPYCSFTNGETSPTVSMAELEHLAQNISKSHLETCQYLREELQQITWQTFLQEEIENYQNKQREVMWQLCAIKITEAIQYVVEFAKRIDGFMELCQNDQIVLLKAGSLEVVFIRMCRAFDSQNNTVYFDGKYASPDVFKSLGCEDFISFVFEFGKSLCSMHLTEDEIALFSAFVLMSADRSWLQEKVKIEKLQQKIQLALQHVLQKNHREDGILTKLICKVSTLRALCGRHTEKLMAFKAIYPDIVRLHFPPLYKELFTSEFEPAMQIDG
Nature of the data set: Inhibition of RORalpha receptor (unknown origin).

For data set [7], the target named is T4, Nuclear receptor subfamily 1 group I member 2 (Homo sapiens, UniProt O75469).
T4 sequence (O75469 whole entry): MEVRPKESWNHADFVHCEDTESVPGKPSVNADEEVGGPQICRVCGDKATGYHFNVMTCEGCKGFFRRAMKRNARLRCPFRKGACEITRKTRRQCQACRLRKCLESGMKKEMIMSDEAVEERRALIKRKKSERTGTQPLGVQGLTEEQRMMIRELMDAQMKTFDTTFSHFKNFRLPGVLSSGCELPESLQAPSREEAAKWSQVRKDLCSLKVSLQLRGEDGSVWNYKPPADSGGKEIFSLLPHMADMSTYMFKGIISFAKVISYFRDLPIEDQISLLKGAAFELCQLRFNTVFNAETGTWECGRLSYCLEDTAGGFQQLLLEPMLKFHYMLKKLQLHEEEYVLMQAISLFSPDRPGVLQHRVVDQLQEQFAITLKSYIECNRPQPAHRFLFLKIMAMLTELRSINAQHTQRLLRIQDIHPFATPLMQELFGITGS
Nature of the data set: Inhibition of PXR (unknown origin).

Data set [8] in a line: Half life in cynomolgus monkey liver microsomes. It counts as ADME, Macaca fascicularis.
Data set [9] concerns the target T5, Oxysterols receptor LXR-alpha (Homo sapiens, UniProt Q13133).
T5 sequence (Q13133 whole entry): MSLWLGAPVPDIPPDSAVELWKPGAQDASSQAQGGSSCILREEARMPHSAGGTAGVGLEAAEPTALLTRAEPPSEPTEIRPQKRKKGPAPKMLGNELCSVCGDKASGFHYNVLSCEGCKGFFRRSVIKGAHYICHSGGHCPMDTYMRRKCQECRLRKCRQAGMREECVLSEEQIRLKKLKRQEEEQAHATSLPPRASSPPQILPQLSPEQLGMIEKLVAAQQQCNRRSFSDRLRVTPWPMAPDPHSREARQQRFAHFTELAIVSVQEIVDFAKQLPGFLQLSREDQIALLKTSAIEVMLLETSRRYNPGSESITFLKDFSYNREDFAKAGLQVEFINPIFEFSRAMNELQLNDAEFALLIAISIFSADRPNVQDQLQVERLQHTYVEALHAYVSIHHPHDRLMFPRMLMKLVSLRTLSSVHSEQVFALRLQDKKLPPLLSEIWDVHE
Nature of the data set: Agonist activity at human LXRalpha ligand binding domain(167 to 447 residues) transfected in HEK293 cells after 16 hrs by Gal4-luciferase reporter gene assay. It counts as cell-based. Background: In a reporter assay the amount or activity of a reporter protein is the signal.

Data set [10] has as its target T6, Oxysterols receptor LXR-beta (Homo sapiens, UniProt P55055).
T6 sequence (P55055 whole entry): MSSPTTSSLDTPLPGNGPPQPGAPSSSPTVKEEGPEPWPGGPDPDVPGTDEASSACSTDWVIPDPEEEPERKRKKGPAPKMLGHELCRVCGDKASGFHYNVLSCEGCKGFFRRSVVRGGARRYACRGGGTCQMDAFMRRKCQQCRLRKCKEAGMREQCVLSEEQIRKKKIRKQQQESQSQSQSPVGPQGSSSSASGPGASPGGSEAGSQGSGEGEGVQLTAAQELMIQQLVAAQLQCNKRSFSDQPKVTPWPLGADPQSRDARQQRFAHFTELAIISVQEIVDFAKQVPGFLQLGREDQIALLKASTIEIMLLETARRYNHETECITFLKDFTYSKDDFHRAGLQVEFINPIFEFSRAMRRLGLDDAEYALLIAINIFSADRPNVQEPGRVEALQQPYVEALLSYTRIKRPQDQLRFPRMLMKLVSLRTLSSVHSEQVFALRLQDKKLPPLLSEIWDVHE
The data set can be described thus: Agonist activity at human LXRbeta ligand binding domain(155 to 460 residues) transfected in HEK293 cells after 16 hrs by Gal4-luciferase reporter gene assay. It counts as cell-based.

Data set [11] deals with T5, Oxysterols receptor LXR-alpha. Nature of the data set: Binding affinity to human LXRalpha.
For data set [12], the target named is T6, Oxysterols receptor LXR-beta. The data set can be described thus: Binding to human LXRbeta.
Data set [13] has as its target T5, Oxysterols receptor LXR-alpha. The data set can be described thus: Agonist activity at human LXRalpha coexpressed in African green monkey CV1 cells by Gal4 responsive reporter gene assay. It counts as cell-based, CV-1.
The target of data set [14] is T6, Oxysterols receptor LXR-beta. The data set can be described thus: Agonist activity at human LXRbeta coexpressed in African green monkey CV1 cells by Gal4 responsive reporter gene assay. It counts as cell-based, CV-1.
Data set [15] shares this target. The data set can be described thus: Agonist activity at human LXRbeta by Gal4 assay. The gist of the method:
(§1)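 Cells were co-transfected with pG5-luc reporter and a Gal4 fusion of the ligand-binding domain (pGal4-LXRα LBD for α, pGal4-LXRβ LBD for β). Twenty hours after transfection, cells were treated with compound for 16 h. Agonist activity was read as luciferase signal and EC50 derived. Values are the average of at least two independent determinations.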

Data set [16] addresses T5, Oxysterols receptor LXR-alpha. The data set can be described thus: Agonist activity at human LXRalpha by Gal4 assay. The gist of the method:
as §1

Broadly, the half-life is the time needed for the level to fall by half in the phase considered. Turning to `CC(C)[C@@H]1CN(c2ccc(F)c(S(C)(=O)=O)c2)CCN1c1nccc(C(F)(F)F)n1`, the half-life in [1] worked out at 5 min; in data set [2], 11 min.
Usually IC50 stands for the point on the concentration scale where inhibition reaches its midpoint. In the case of `CC(C)[C@@H]1CN(c2ccc(CO)c(S(C)(=O)=O)c2)CCN1c1ncc(CO)c(C(F)(F)F)n1`, the half-life in [3] came out at 43 min; in [1], 70 min; in data set [2], 40 min; in data set [8] it was 10 min. The IC50 in data set [4], in data set [5], in data set [6] and in data set [7] was above 10 µM each time.
With `CC(C)[C@@H]1CN(c2cccc(S(C)(=O)=O)c2)CCN1c1nccc(C(F)(F)F)n1`, the results for the half-life in data set [1] and in data set [2] were 11 min and 8 min, respectively.
What is called EC50 is the concentration that produces a half-maximal response. For the compound `FC(F)(F)c1ccc(CN2CCN(c3ccccc3)CC2c2ccccc2)cn1` (stereo unspecified), the EC50 in data set [9] and in [10] was above 20 µM each time.
Consider `C[C@H](CC[C@@H]1OC1(C)C)[C@H]1CC[C@H]2[C@@H]3CC=C4C[C@@H](O)CC[C@]4(C)[C@H]3CC[C@]12C` [24(S),25-EPOXYCHOLESTEROL], for which the EC50 was above 20000 nM in data set [11], above 20000 nM in data set [12], 117 nM in data set [13] and 168 nM in data set [14].
In the case of `CC(C)[C@@H]1CN(c2ccc(F)c(S(C)(=O)=O)c2)CCN1c1ncc(C(C)(C)O)c(C(F)(F)F)n1`, the half-life turned out to be 56 min in data set [3], 51 min in [1] and 72 min in [2].
In the same order, the values of `CC(C)[C@@H]1CN(c2ccc(F)c(S(C)(=O)=O)c2)CCN1c1ncc(CO)c(C(F)(F)F)n1` are 22 min, 36 min and 38 min.
As to `O=C(O)Cc1cccc(OCCCN(Cc2cccc(C(F)(F)F)c2Cl)CC(c2ccccc2)c2ccccc2)c1`, the EC50 in [15] turned out to be 390 nM; in data set [16] it was 1130 nM; in data set [11], 22 nM; in [12] it was 5 nM.
Turning to `CC(C)[C@@H]1CN(c2ccc(F)c(S(C)(=O)=O)c2)CCN1c1ncc(Cl)c(C(F)(F)F)n1`, the half-life turned out to be 19 min in data set [3] and 42 min in data set [1].
Turning to `CC(C)[C@H]1CN(c2ccc(CO)c(S(C)(=O)=O)c2)CCN1c1ncc(CO)c(C(F)(F)F)n1`, the half-life in data set [1] was 25 min.
